What was measured:
[1] = cited from earlier work
rat gut wall = assay: In situ single-pass intestinal perfusion in rats; type: in vivo; settings: pH 5.5, n=4, metoprolol co-perfused as reference
In short: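 Fasted (12–18 h) male Wistar rats (250–280 g), ketamine-xylazine im. ~10 cm jejunal, mid-intestinal or ileal segment cannulated and perfused at 0.18 ml/min with pH 5.5 MES buffer, 290 mosm/l, containing phenol red and metoprolol. Drug concentration = highest oral dose/250 ml. After 1 h to steady state, outlet sampled every 10 min for 1 h; HPLC. Peff by plug-flow model, water-flux corrected, R 0.2 cm.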

hPepT1 = biological target: T1, hPepT1 (Homo sapiens, UniProt P46059); assay: Uptake in hPepT1 transfected vs non-transfected HeLa cells; type: cell-based; settings: 1mM, pH 6.0, 45 min, 37°C, n=3
T1 sequence (P46059 1-708): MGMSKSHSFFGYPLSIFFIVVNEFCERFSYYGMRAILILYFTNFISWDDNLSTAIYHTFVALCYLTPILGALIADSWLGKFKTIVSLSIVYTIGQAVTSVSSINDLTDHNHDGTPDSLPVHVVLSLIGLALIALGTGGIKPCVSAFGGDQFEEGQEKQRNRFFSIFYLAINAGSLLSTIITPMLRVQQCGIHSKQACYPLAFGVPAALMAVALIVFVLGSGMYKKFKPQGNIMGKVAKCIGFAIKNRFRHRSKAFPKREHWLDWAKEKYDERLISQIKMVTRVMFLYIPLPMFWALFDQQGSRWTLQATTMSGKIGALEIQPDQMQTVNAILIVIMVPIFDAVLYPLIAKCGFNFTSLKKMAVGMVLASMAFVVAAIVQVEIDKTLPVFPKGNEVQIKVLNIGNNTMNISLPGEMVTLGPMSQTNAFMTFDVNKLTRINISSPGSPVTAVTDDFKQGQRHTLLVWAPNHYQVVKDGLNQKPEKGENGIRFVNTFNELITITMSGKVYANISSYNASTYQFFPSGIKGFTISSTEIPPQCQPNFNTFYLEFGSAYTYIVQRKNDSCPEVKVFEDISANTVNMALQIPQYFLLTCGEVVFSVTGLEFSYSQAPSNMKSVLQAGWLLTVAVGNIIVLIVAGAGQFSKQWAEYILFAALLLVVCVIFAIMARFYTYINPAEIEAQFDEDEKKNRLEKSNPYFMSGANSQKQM
In short: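 HeLa cells transduced with hPepT1-carrying adenovirus and used two days post-infection; non-transfected HeLa cells served as control. Cells were washed with pH 6.0 uptake buffer, then exposed to test compound (1mM) in uptake buffer at 37°C for 45 min and washed ice-cold. They were extracted in methanol:water (50:50) for 1 h at room temperature, and the supernatant was filtered and quantified by LC-MS. Sample protein was measured by DC assay against a BSA standard.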

Effective permeability (Peff), in words (rat gut wall)	Uptake in HeLa/hPepT1 cells compared to non-transfected HeLa cells (hPepT1)	Compound	Absolute oral availability [1]
absolutely no permeability		CC(=O)N[C@H]1[C@H]([C@H](O)[C@H](O)CO)OC(C(=O)O)=C[C@@H]1N=C(N)N [Zanamivir]	approximately 2%
	~ 5 fold	CC(C)[C@H](N)C(=O)OCCOCn1cnc2c(=O)[nH]c(N)nc21 [Valacyclovir]	
